Screens as filed in PubChem BioAssay.
Env fusion inh: inhibitors of HIV Env-mediated cell fusion; HeLa-JRFL Env/CEM21 cell fusion, luciferase; inhibition, % at 12.3 µM; hit rate 1.1% among 360,000; AID 651610;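 active means mean replicate inhibition score of at least 50 and every replicate individually at or above 50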
PGC1a acetyl inh: lowers PGC1a acetylation signal in U2OS cells; inhibition, % at 15.6 µM; hit rate 0.17% among 350,000; AID 651687; AlphaScreen anti-acetyl-lysine; with virally co-expressed GCN5 acetyltransferase;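 active means every replicate shows inhibition of at least 40%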
PAX8 reporter: inhibitors of PAX8 transcriptional activity in RMG-I cells | hit rate 1.2% among 360,000 | AID 652154 | RMG-I TPO-luciferase reporter, SteadyGlo, 24 h | inhibition, % at 12.6 µM;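 active means mean replicate inhibition at least 60% with every replicate also reaching 60%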;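 further: luciferase light reporting Pax8 driven TPO promoter activity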
FGF22 binding: shifts melting point of recombinant human FGF22; Q9HCT0; hit rate 1.5% among 340,000; activity (Tm shift, normalised), % at 9.99 µM; recombinant FGF22 thermal shift, SYPRO orange fluorescence; percent of sucrose octasulfate shift, DMSO zero;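 active means mean Tm shift, scaled 0 neutral to 100 positive control, at about 1.3% or above, every replicate too, limit read from the data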
Target sequence (Q9HCT0 whole entry, looked up): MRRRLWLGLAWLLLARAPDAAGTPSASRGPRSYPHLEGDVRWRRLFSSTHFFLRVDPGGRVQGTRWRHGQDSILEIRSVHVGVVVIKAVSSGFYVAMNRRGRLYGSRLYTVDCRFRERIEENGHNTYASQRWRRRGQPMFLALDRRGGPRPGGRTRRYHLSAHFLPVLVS
FN deposition inh: fibronectin deposition inhibition | AH1F fibroblasts, Alexa488-fibronectin deposition fluorescence, overnight | inhibition, % at 12.6 µM | hit rate 0.086% among 350,000 | AID 743247;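 active means mean inhibition across replicates of 30% or more, regardless of how many single replicates reach that level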
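Assay system: AH1F fibroblasts / Quantity: 10000 cells per well / Medium: DMEM plus 2% serum, read in PBS / Reagent: labelled fibronectin 24 nM / Dosing: single dose, pinned / Times: 1 h cell attachment, overnight exposure to compound and label / Signal: fluorescence, ex 485 nm, em 525 nm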
EWS-Fli block: blocks EWS/Fli oncoprotein-driven transcription; AID 651661; A673 NR0B1-luciferase reporter, viability-normalised; hit rate 0.67% among 350,000; inhibition, % at 12.6 µM;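 active means mean inhibition of at least 50% after viability correction, with every replicate also passing that limit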;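 further: firefly luciferase signal divided by Alamar Blue viability fluorescence both relative to DMSO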
Numbers stand for hits. Compounds with a hit are over-represented: about 3.1% of the library has one in this group of screens.

`O=C(Nc1cc(C(F)(F)F)ccc1N1CCCCC1)c1cccc([N+](=O)[O-])c1` gave Env fusion inh 98.0 and PGC1a acetyl inh inactive.
For Cc1ccc(NC(=O)C2CCCN2C(=O)NC2CCCCC2)cc1C (stereo unspecified) the results were Env fusion inh inactive, PGC1a acetyl inh inactive, PAX8 reporter inactive, FGF22 binding inactive and EWS-Fli block inactive.
C=CCn1c(C)cc(C2=NNC(=NC(C)(C)C)SC2)c1C was read as Env fusion inh inactive, PAX8 reporter inactive, FGF22 binding inactive, FN deposition inh inactive and EWS-Fli block 59.6.
Screening CCOc1ccccc1N1C(=O)CC(Sc2n[nH]c(-c3ccccc3)n2)C1=O (stereo unspecified) returned Env fusion inh inactive, PGC1a acetyl inh inactive, PAX8 reporter inactive, FGF22 binding 44.3, FN deposition inh inactive and EWS-Fli block inactive.
COC(=O)c1c(NC(=O)CN2CCC3(O)CCCCC3C2c2cc(OC)ccc2OC)sc(C)c1C (stereo unspecified) was read as Env fusion inh 90.6, PAX8 reporter inactive and FN deposition inh inactive.
Screening COc1ccc2c3c([nH]c2c1)[C@@H](CO)N(S(C)(=O)=O)CC31CN(C(=O)Nc2ccccc2)C1 returned PGC1a acetyl inh inactive, PAX8 reporter inactive, FGF22 binding inactive and EWS-Fli block inactive.
For O=c1cc(O)c2sc3nc(-c4ccccc4)cc(C(F)(F)F)c3c2[nH]1 the results were Env fusion inh inactive, PGC1a acetyl inh inactive, PAX8 reporter inactive and FN deposition inh inactive.
`COc1ccc(C2C3=C(CCCC3=O)Nc3nc(-c4cc(OC)c(OC)c(OC)c4)nn32)cc1OC` (stereo unspecified) gave Env fusion inh inactive, PGC1a acetyl inh inactive and FN deposition inh inactive.
For C[C@H]1CN([C@@H](C)CO)C(=O)c2cccc(NS(=O)(=O)c3cccs3)c2O[C@H]1CN(C)C(=O)NC1CCCCC1 the results were PGC1a acetyl inh inactive, FGF22 binding inactive and EWS-Fli block inactive.
C[C@H]1CN([C@@H](C)CO)C(=O)c2cccc(NC(=O)C3CCCCC3)c2O[C@@H]1CN(C)Cc1ccc(Cl)c(Cl)c1 was read as PGC1a acetyl inh inactive, FGF22 binding inactive, FN deposition inh inactive and EWS-Fli block inactive.
COc1ccccc1S(=O)(=O)N(C)C[C@@H]1Oc2cc(C#CCC3CCCC3)ccc2S(=O)(=O)N([C@@H](C)CO)C[C@H]1C was read as Env fusion inh inactive, PGC1a acetyl inh inactive, PAX8 reporter 73.0, FGF22 binding inactive, FN deposition inh inactive and EWS-Fli block inactive.
`CC(On1nnc2ccccc21)C(=O)N1CCN(Cc2ccccc2)CC1` (stereo unspecified) gave Env fusion inh inactive, PAX8 reporter inactive, FGF22 binding 43, FN deposition inh inactive and EWS-Fli block inactive.
COc1cccc(NC(=O)c2cccc(NC(=O)c3ccco3)c2)c1 was read as Env fusion inh inactive, PGC1a acetyl inh inactive, PAX8 reporter inactive, FGF22 binding 43, FN deposition inh inactive and EWS-Fli block inactive.
Screening C=C(C)CNC(=O)CCc1nnc(Cc2cccc(C(F)(F)F)c2)o1 returned Env fusion inh inactive, PAX8 reporter inactive, FGF22 binding 43, FN deposition inh inactive and EWS-Fli block inactive.
`CO[C@@H]1CN(C)C(=O)c2cc(NC(=O)c3ccc(-c4ccccc4)cc3)ccc2OC[C@H](C)NC[C@H]1C` gave PGC1a acetyl inh inactive, PAX8 reporter 84, FGF22 binding inactive, FN deposition inh inactive and EWS-Fli block 54.
CCc1cccc2c(C(=O)C(F)(F)F)cn(CC(=O)NCC3CCCO3)c12 (stereo unspecified) was read as Env fusion inh inactive, PAX8 reporter inactive, FGF22 binding inactive, FN deposition inh inactive and EWS-Fli block inactive.
COc1ccc(C(=O)Nc2ccc3c(c2)C(=O)N(C)C[C@H](OC)[C@H](C)CN(C(C)=O)[C@H](C)CO3)cc1 was read as PGC1a acetyl inh inactive, FGF22 binding inactive, FN deposition inh inactive and EWS-Fli block inactive.
`COc1ccc(C#Cc2ccc([C@H]3[C@H](CO)N4CCCCN(C(=O)Nc5cccc(F)c5)C[C@@H]34)cc2)cc1` gave PGC1a acetyl inh inactive, PAX8 reporter inconclusive, FGF22 binding inactive and EWS-Fli block inactive.
For O=C(O)C[C@H]1C[C@@H]2c3cc(NS(=O)(=O)c4ccc(F)cc4)ccc3O[C@@H]2[C@@H](CO)O1 the results were Env fusion inh inactive, PGC1a acetyl inh inactive, PAX8 reporter inactive, FGF22 binding inactive and EWS-Fli block inactive.
Screening COc1ccc(NC(=O)Nc2ccc3c(c2)C(=O)N([C@@H](C)CO)C[C@@H](C)[C@H](CN(C)S(=O)(=O)c2ccccc2)OCCCC[C@H](C)O3)cc1 returned Env fusion inh inactive, PGC1a acetyl inh inactive, PAX8 reporter inactive, FGF22 binding inactive, FN deposition inh inactive and EWS-Fli block inactive.
CCOC(=O)c1c(NC(=O)/C=C/C(=O)O)sc(C)c1-c1ccc(C(C)(C)C)cc1 was read as Env fusion inh inactive, PGC1a acetyl inh 46.9, PAX8 reporter inactive, FGF22 binding 1.7, FN deposition inh inactive and EWS-Fli block inactive.
For COc1cccc(C(=O)Nc2ccc3[nH]ncc3c2)c1 the results were Env fusion inh inactive, PGC1a acetyl inh inactive, PAX8 reporter inactive, FGF22 binding inactive, FN deposition inh inactive and EWS-Fli block inactive.
`O=C(NC(=O)c1ccc(F)cc1)Nc1nc(-c2cccs2)cc(C(F)(F)F)n1` gave Env fusion inh inactive, PGC1a acetyl inh inactive, PAX8 reporter inactive, FGF22 binding inactive, FN deposition inh inactive and EWS-Fli block inactive.
For Cc1cccc(-c2noc(CN(C(=O)c3ccc4c(c3)OCO4)C(C)C)n2)c1 the results were PGC1a acetyl inh inactive.
`Cc1ccc(-c2ccc3c(c2)O[C@@H](CN(C)C(=O)Nc2ccccc2)[C@@H](C)CN([C@@H](C)CO)S3(=O)=O)cc1` gave Env fusion inh inactive, PGC1a acetyl inh inactive, PAX8 reporter inactive, FGF22 binding 1.5, FN deposition inh inactive and EWS-Fli block inactive.
Cc1c(O)ccc(/C(Cc2ccc3ccccc3n2)=N\O)c1O was read as Env fusion inh inactive, PGC1a acetyl inh inactive, PAX8 reporter inactive and FN deposition inh inactive.
For C[C@@H]1CN([C@@H](C)CO)C(=O)CCCn2cc(nn2)CO[C@H]1CN(C)Cc1cccc(O)c1 the results were Env fusion inh inactive, PGC1a acetyl inh inactive, FGF22 binding inactive, FN deposition inh inactive and EWS-Fli block inactive.
